IC50, inhibition in vivo and ED50 data for 30 compounds are collected here from ChEMBL document CHEMBL1127818, “Identification of L-tryptophan derivatives with potent and selective antagonist activity at the NK1 receptor” (J Med Chem, 1994).

Each structure is given as a SMILES string. pIC50: −log10 of the molar value. A value given as a limit tells only on which side of the number the result lay.

The target in experiment [1] is T1, Neuromedin-K receptor (Homo sapiens, UniProt P29371).
T1 sequence (P29371 whole entry): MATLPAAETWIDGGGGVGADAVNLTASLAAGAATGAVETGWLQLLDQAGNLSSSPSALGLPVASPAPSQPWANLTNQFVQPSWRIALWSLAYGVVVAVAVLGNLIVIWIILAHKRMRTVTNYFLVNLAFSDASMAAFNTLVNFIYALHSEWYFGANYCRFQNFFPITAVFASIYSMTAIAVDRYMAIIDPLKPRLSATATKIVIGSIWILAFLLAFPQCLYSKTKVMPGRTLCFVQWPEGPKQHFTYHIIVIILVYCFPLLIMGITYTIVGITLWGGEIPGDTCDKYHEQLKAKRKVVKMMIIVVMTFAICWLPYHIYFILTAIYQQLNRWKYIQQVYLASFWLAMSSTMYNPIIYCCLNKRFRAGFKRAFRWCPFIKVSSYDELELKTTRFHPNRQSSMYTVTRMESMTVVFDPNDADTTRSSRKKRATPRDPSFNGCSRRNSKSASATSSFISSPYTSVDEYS
Briefly: Affinity to NK3 receptors assayed by displacement of [125I]-Bolton-Hunter labeled eledoisin radioligand. The method in brief: (§1)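 Cloned human NK2 or NK3 receptors stably expressed in CHO cells. Radioligand displacement with [125I]neurokinin A for NK2 and [125I]Bolton-Hunter labeled eledoisin for NK3; IC50 reported.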

Experiment [2] has as its target T2, Substance-K receptor (Homo sapiens, UniProt P21452).
T2 sequence (P21452 whole entry): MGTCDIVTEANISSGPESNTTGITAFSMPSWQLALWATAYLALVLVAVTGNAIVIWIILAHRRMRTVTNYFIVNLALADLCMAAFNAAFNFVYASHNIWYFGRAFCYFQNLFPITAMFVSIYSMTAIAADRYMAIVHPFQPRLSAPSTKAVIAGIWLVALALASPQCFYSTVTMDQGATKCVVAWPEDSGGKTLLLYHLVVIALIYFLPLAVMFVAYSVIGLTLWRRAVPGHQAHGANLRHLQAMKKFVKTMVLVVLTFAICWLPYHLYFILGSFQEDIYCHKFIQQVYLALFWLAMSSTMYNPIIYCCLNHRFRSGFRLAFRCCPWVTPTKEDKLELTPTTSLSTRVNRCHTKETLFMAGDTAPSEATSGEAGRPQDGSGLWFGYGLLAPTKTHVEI
Description: Binding affinity to the NK2 receptor assayed by displacement of [125I]-Neurokinin A. The method in brief:
as §1
On the technique in general: Loss of bound radioactivity is the signal in a displacement assay; it reports binding, not function.

Experiment [3] addresses Substance-P receptor (Homo sapiens, UniProt P25103). Description: Binding affinity towards cloned neurokinin 1 receptor, based on the displacement of [125I]-labeled substance P.
Experiment [4] is filed under the species Cavia porcellus. Description: animal or person. Conditions: po, read-out: Inhibition.
The species entered for experiment [5] is Cavia porcellus. Briefly: Inhibitory dose against substance P induced extravasation in the guinea pig. Conditions: read-out: ID50.

Substance-P receptor, sequence (P25103 whole entry): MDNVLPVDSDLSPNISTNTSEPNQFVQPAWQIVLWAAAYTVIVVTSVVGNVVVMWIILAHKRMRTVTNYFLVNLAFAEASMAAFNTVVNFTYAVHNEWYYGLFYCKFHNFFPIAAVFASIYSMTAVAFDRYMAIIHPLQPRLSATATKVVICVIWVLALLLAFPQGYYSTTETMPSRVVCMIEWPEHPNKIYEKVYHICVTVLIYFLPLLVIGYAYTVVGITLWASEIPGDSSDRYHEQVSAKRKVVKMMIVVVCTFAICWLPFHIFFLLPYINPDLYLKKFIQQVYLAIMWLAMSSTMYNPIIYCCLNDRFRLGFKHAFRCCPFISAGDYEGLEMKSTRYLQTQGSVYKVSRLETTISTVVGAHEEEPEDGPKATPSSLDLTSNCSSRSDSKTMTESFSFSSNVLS

For the compound `CC(=O)N[C@@H](Cc1ccccc1)C(=O)OCc1cc(C)cc(C)c1`, the pIC50 in experiment [1] was less than 5.30; in experiment [2], less than 5.30; in experiment [3], 6.36.

For `O=C(N[C@@H](Cc1c[nH]c2ccccc12)C(=O)OCc1ccc(C(F)(F)F)cc1)c1ccccc1`, the results for the negative-log IC50 (pIC50) in experiment [1], in experiment [2] and in experiment [3] were less than 5.30, less than 5.30 and 5.67, respectively.

Consider `COC(=O)N[C@@H](Cc1c[nH]c2ccccc12)C(=O)OCc1cc(C)cc(C)c1`, for which the pIC50 in experiment [1] was less than 5.30; in experiment [2], less than 5.30; in experiment [3], 7.06.

Consider `Cc1cc(C)cc(COC(=O)[C@H](Cc2c[nH]c3ccccc23)N(C)C)c1`, for which the negative-log IC50 (pIC50) in experiment [1] and in experiment [2] was less than 5.30 in each case.

As to `CC(=O)N[C@@H](Cc1cccc2ccccc12)C(=O)OCc1cc(C)cc(C)c1`, the pIC50 is less than 5.30 in experiment [1], less than 5.30 in experiment [2] and 6.82 in experiment [3].

As for `CNC(=O)N[C@@H](Cc1c[nH]c2ccccc12)C(=O)OCc1cc(C)cc(C)c1`, the pIC50 in experiment [1] is less than 5.30; in experiment [2], less than 5.30; in experiment [3], 6.99.

Regarding `O=C(N[C@@H](Cc1c[nH]c2ccccc12)C(=O)OCc1ccccc1Cl)c1ccccc1`, the pIC50 in experiment [1] and in experiment [2] was less than 5.30 throughout.

As for `COc1cccc(COC(=O)[C@H](Cc2c[nH]c3ccccc23)NC(=O)c2ccccc2)c1`, the figures for the pIC50 in experiment [1], in experiment [2] and in experiment [3] were less than 5.30, less than 5.30 and 6.12, respectively.

Regarding `COc1ccccc1COC(=O)[C@H](Cc1c[nH]c2ccccc12)NC(=O)OC(C)(C)C`, the negative-log IC50 (pIC50) in experiment [1] and in experiment [2] was less than 5.30 each time.

For the compound `Cc1cc(C)cc(COC(=O)[C@H](Cc2c[nH]c3ccccc23)NC(=O)OC(C)(C)C)c1`, the pIC50 in experiment [1] and in experiment [2] was less than 5.30 throughout.

As to `O=C(N[C@@H](Cc1c[nH]c2ccccc12)C(=O)OCc1cccc(C(F)(F)F)c1)c1ccccc1`, the pIC50 was less than 5.30 in experiment [1], less than 5.30 in experiment [2] and 7.21 in experiment [3].

For `CCN[C@@H](Cc1c[nH]c2ccccc12)C(=O)OCc1ccccc1`, the pIC50 in experiment [1] and in experiment [2] was less than 5.30 in each case.

Regarding `Cc1cc(C)cc(COC(=O)[C@H](Cc2c[nH]c3ccccc23)NC(=O)c2ccccc2)c1`, the negative logarithm of the IC50 (pIC50) in experiment [1] was less than 5.30; in experiment [2], less than 5.30; in experiment [3], 7.66.

In the case of `N[C@@H](Cc1c[nH]c2ccccc12)C(=O)OCc1ccccc1`, the pIC50 in experiment [1] and in experiment [2] was less than 5.30 throughout.

Turning to `Cc1cc(C)cc(COC(=O)[C@@H](N)Cc2c[nH]c3ccccc23)c1`, the pIC50 in experiment [1] and in experiment [2] was less than 5.30 throughout.

On to `O=C(N[C@@H](Cc1c[nH]c2ccccc12)C(=O)OCc1ccc(Cl)cc1)c1ccccc1`, for which the values for the pIC50 in experiment [1], in experiment [2] and in experiment [3] were less than 5.30, less than 5.30 and 6.61, respectively.

With `COc1ccccc1COC(=O)[C@H](Cc1c[nH]c2ccccc12)NC(=O)c1ccccc1`, the values for the pIC50 in experiment [1], in experiment [2] and in experiment [3] were less than 5.30, less than 5.30 and less than 7.00, respectively.

Take `O=C(N[C@@H](Cc1c[nH]c2ccccc12)C(=O)OCc1cccc(Cl)c1)c1ccccc1`: the pIC50 in experiment [1] is less than 5.30; in experiment [2] it was less than 5.30; in experiment [3] it was 5.98.

On to `CC(=O)N[C@@H](Cc1ccc2ccccc2c1)C(=O)OCc1cc(C)cc(C)c1`, for which the negative-log IC50 (pIC50) is less than 5.30 in experiment [1], less than 5.30 in experiment [2] and 6.86 in experiment [3].

With `O=C(N[C@@H](Cc1c[nH]c2ccccc12)C(=O)OCc1ccccc1C(F)(F)F)c1ccccc1`, the values for the pIC50 in experiment [1], in experiment [2] and in experiment [3] were less than 5.30, less than 5.30 and 6.74, respectively.

For `Cc1cc(C)cc(COC(=O)[C@H](Cc2c[nH]c3ccccc23)[N+](C)(C)C)c1`, the negative logarithm of the IC50 (pIC50) in experiment [1] and in experiment [2] was less than 5.30 throughout.

Regarding `O=C(N[C@@H](Cc1c[nH]c2ccccc12)C(=O)OCc1cc(C(F)(F)F)cc(C(F)(F)F)c1)c1ccccc1`, the pIC50 was less than 5.30 in experiment [1], less than 5.30 in experiment [2] and 8.57 in experiment [3].

In the case of `COc1ccc(COC(=O)[C@H](Cc2c[nH]c3ccccc23)NC(=O)c2ccccc2)cc1`, the values for the pIC50 in experiment [1], in experiment [2] and in experiment [3] were less than 5.30, less than 5.30 and 5.26, respectively.

Regarding `CC(C)(C)OC(=O)N[C@@H](Cc1c[nH]c2ccccc12)C(=O)OCc1ccccc1`, the pIC50 in experiment [1] and in experiment [2] was less than 5.30 each time.

Consider `CC(=O)N[C@@H](Cc1ccc(Cl)c(Cl)c1)C(=O)OCc1cc(C)cc(C)c1` (racemic), for which the pIC50 was less than 5.30 in experiment [1], less than 5.30 in experiment [2] and 7.52 in experiment [3].

For the compound `CC(=O)N[C@@H](Cc1n[nH]c2ccccc12)C(=O)OCc1cc(C(F)(F)F)cc(C(F)(F)F)c1` (racemic), the pIC50 in experiment [1] was less than 5.30; in experiment [2], less than 5.30; in experiment [3], 6.71.

Take `CC(=O)N[C@@H](Cc1csc2ccccc12)C(=O)OCc1cc(C(F)(F)F)cc(C(F)(F)F)c1` (racemic) [L-709400]: the pIC50 in experiment [1] was less than 5.30; in experiment [2], less than 5.30; in experiment [3] it was 8.10.

Consider `Cc1cc(C)cc(COC(=O)C(Cc2c[nH]c3ccccc23)NC(=O)c2ccccc2)c1` (single isomer, unassigned), for which the pIC50 in experiment [1] and in experiment [2] was less than 5.30 each time.

As to `CC(=O)N[C@@H](Cc1c[nH]c2ccccc12)C(=O)OCc1cc(C)cc(C)c1` [L-708568], the pIC50 in experiment [1] and in experiment [2] was less than 5.30 each time.

As to `CC(=O)N[C@@H](Cc1c[nH]c2ccccc12)C(=O)OCc1cc(C(F)(F)F)cc(C(F)(F)F)c1` [L-732138], the pIC50 in experiment [1] and in experiment [2] was less than 5.30 throughout. Moreover, the inhibition in vivo at 30 mg/kg in experiment [4] was determined as 22%. The ED50 in experiment [5] turned out to be 8 mg/kg.

The term pIC50 denotes the IC50 on a negative log10 scale, so that one unit is a factor of ten. Low values mean a high IC50, high ones a low IC50.
